Test results: ChEMBL document CHEMBL2429865, “Withaferin A, a steroidal lactone from Withania somnifera, induces mitotic catastrophe and growth arrest in prostate cancer cells” (2013)
Calls of active or inactive are those of the source. The calls are words filed in the database; no cut-off is given here.

Key:
DU-145 [1] = test: Cell cycle arrest in human DU145 cells assessed as accumulation at G2/M phase at 1 uM after 8 hrs by propidium iodide staining-based flow cytometry; type: functional
PC-3 [2] = test: Cell cycle arrest in human PC3 cells assessed as accumulation at G2/M phase at 1 uM after 8 hrs by propidium iodide staining-based flow cytometry; type: functional
[3] = target: Tubulin alpha (Homo sapiens) (UniProt P0DPH7+P68366+Q71U36+P68363+Q9BQE3+Q6PEY2+A6NHL2+Q9NY65); test: Inhibition of tubulin-alpha (unknown origin) polymerization by fluorescence-based assay; type: protein assay; settings: TDE = time-dependent effect
PC-3 [4] = test: Mitotic arrest in human PC3 cells assessed as distorted spindles and curving microtubule array by DAPI staining-based confocal microscopic analysis; type: functional, cell-based
How it was run: (§1)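 PC-3 cells on coverslips are grown to 60% confluence and treated for 24 h. They are fixed in 4% paraformaldehyde for 20 min at room temperature, permeabilized with 0.2% Triton X-100 for 20 min, and immunostained for pH3 (Ser10), Aurora B or α-tubulin with Alexa Fluor secondaries, rhodamine-phalloidin and DAPI. Imaging is by laser scanning confocal microscopy.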

PC-3 [5] = test: Mitotic arrest in human PC3 cells assessed as defect in depolymerization of tubulin-alpha by DAPI staining-based confocal microscopic analysis; type: functional, cell-based; how it was run: as §1
PC-3 [6] = test: Mitotic arrest in human PC3 cells assessed as accumulation of phosphorylated histone H3 in nucleus by DAPI staining-based confocal microscopic analysis; type: functional, cell-based; how it was run: as §1
PC-3 [7] = test: Mitotic arrest in human PC3 cells assessed as punctate distribution of Aurora B in centromeric region of chromosomes by DAPI staining-based confocal microscopic analysis; type: functional, cell-based; how it was run: as §1
[8] = target: Aurora kinase B (Homo sapiens) (UniProt Q96GD4); test: Induction of Aurora B-mediated histone H3 phosphorylation at Ser10 in human PC3 cells after 12 to 48 hrs by Western blotting analysis; type: cell-based; settings: PC-3
PC-3 [9] = test: Upregulation of Aurora B protein expression in human PC3 cells at IC50 after 12 to 48 hrs by Western blotting analysis; type: functional, cell-based
PC-3 [10] = test: Effect on 14-3-3 protein expression in human PC3 cells at IC50 after 12 to 48 hrs by Western blotting analysis; type: functional, cell-based
[11] = target: Cyclin-dependent kinase 1/cyclin B1 (Homo sapiens) (UniProt P06493+P14635); test: Activation of Cdc2/cyclin B in human PC3 cells; type: cell-based; settings: PC-3
How it was run: (§2)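 Lysates of vehicle- or drug-treated PC-3 cells are diluted in kinase buffer and added to wells precoated with recombinant Cdc25C substrate. Phosphorylation is started with Mg2+ and ATP. Phospho-Cdc25C Ser216 is detected with an HRP-conjugated antibody and TMB colour with stop reagent. The Cdc2-cyclin B1 line uses a parallel kit of the same format.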

[12] = target: T1, Serine/threonine-protein kinase Chk1 (Homo sapiens) (UniProt O14757); test: Activation of Chk1 in human PC3 cells assessed as phosphorylation of CDC25C at Ser216; type: cell-based; settings: PC-3; how it was run: as §2
T1 sequence (whole entry): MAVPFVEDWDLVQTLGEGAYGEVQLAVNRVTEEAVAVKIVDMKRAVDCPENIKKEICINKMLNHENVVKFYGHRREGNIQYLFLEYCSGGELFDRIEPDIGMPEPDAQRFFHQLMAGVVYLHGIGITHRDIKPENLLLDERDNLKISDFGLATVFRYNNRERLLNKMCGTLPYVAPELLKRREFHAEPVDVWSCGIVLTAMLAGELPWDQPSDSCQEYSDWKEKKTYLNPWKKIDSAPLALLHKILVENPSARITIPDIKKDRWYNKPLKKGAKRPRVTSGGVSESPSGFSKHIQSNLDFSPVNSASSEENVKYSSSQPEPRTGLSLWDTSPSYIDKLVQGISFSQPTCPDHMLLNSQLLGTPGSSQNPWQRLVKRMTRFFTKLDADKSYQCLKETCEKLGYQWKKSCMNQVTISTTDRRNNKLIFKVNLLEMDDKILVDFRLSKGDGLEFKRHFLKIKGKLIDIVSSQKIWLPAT

[13] = target: Serine/threonine-protein kinase Chk2 (Homo sapiens) (UniProt O96017); test: Reduction in CHK2 phosphorylation at Thr68 in human PC3 cells at IC50 after 12 to 48 hrs by Western blotting analysis; type: cell-based; settings: PC-3
[14] = target: T1, Serine/threonine-protein kinase Chk1 (Homo sapiens); test: Reduction in CHK1 phosphorylation at Ser345 in human PC3 cells at IC50 after 12 to 48 hrs by Western blotting analysis; type: cell-based; settings: PC-3
[15] = target: Cyclin-dependent kinase 1 (Homo sapiens) (UniProt P06493); test: Reduction in CDC2 phosphorylation at Tyr15 in human PC3 cell cytoplasm at 1 uM after 24 hrs by immunofluorescence assay; settings: PC-3
How it was run: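 PC-3 cells on coverslips at 60% confluence are treated with drug or DMSO for 24 h. They are fixed in 4% paraformaldehyde, permeabilized with 0.2% Triton X-100, and immunostained for pCdc2 (Tyr15) with Alexa Fluor secondary and DAPI counterstain. Images are taken by fluorescence/confocal microscopy.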

PC-3 [16] = test: Downregulation of Myt-1 protein expression in human PC3 cells at 1 uM after 12 to 48 hrs by Western blotting analysis; type: functional, cell-based
How it was run: (§3)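 PC-3 cells are treated with 1 μM for various times. Lysates are made in M-PER buffer with protease inhibitor cocktail, and 25 μg protein is immunoblotted for pWee1 (Ser642), Wee1, pCdc2 (Tyr15), Cdc25C (Ser216) and Myt-1, with β-actin as loading control.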

[17] = target: T2, M-phase inducer phosphatase 3 (Homo sapiens) (UniProt P30307); test: Reduction in CDC25C phosphorylation at Ser216 in human PC3 cells at 1 uM after 12 to 24 hrs by Western blotting analysis; type: cell-based; settings: PC-3; how it was run: as §3
T2 sequence (whole entry): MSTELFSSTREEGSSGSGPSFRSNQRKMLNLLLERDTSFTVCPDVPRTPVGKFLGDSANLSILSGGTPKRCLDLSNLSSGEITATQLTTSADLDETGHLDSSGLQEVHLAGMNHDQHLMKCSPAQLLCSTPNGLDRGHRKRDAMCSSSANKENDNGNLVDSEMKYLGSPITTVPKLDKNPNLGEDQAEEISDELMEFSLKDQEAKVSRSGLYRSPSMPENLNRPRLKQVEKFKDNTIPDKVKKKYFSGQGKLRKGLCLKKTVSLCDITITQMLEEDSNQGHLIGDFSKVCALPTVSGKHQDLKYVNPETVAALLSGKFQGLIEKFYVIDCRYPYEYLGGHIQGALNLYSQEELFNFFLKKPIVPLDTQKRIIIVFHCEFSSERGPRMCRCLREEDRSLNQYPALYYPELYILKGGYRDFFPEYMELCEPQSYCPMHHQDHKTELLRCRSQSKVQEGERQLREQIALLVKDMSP

PC-3 [18] = test: Upregulation of p21 protein expression in human PC3 cells at IC50 after 12 to 48 hrs by Western blotting analysis; type: functional, cell-based
PC-3 [19] = test: Downregulation of cyclin B1 protein expression in human PC3 cells at IC50 after 12 to 48 hrs by Western blotting analysis; type: functional, cell-based
PC-3 [20] = test: Downregulation of cyclin A2 protein expression in human PC3 cells at IC50 after 12 to 48 hrs by Western blotting analysis; type: functional, cell-based
PC-3 [21] = test: Downregulation of cyclin E2 protein expression in human PC3 cells at IC50 after 12 to 48 hrs by Western blotting analysis; type: functional, cell-based
DU-145 [22] = test: Induction of cell cycle arrest in human DU145 cells assessed as accumulation at G2/M phase at 1 uM after 48 hrs by propidium iodide staining-based flow cytometry (reference value: 22%); type: functional
DU-145 [23] = test: Induction of cell cycle arrest in human DU145 cells assessed as accumulation at G2/M phase at 1 uM after 24 hrs by propidium iodide staining-based flow cytometry (reference value: 22%); type: functional
PC-3 [24] = test: Induction of cell cycle arrest in human PC3 cells assessed as accumulation at G2/M phase at 1 uM after 48 hrs by propidium iodide staining-based flow cytometry (reference value: 25.3%); type: functional
DU-145 [25] = test: Growth inhibition of human DU145 cells assessed as loss of cell viability after 24 hrs by trypan blue exclusion assay; type: functional, cell-based
How it was run: (§4)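 PC-3 (DMEM) and DU-145 (RPMI-1640) cells, with 10% heat-inactivated FBS, are seeded at 3×10⁵ cells/well, cultured 24 h, then exposed to 0.5, 1, 2, 3 and 4 μM for 24 h at 37°C, 5% CO₂. DMSO is ≤0.002%. Viable cells are counted by trypan blue exclusion on a hemocytometer and expressed as % of DMSO control. IC50 is calculated. Mean ± SEM of three independent experiments.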

PC-3 [26] = test: Induction of cell cycle arrest in human PC3 cells assessed as accumulation at G2/M phase at 1 uM after 24 hrs by propidium iodide staining-based flow cytometry (reference value: 28.3%); type: functional
PC-3 [27] = test: Growth inhibition of human PC3 cells assessed as loss of cell viability after 24 hrs by trypan blue exclusion assay; type: functional, cell-based; how it was run: as §4
[28] = target: Wee1-like protein kinase (Homo sapiens) (UniProt P30291); test: Induction of Wee1 phosphorylation at Ser642 in human PC3 cells at 1 uM after 12 to 24 hrs by Western blotting analysis; type: cell-based; settings: PC-3; how it was run: as §3
[29] = target: Cyclin-dependent kinase 1 (Homo sapiens) (UniProt P06493); test: Reduction in CDC2 phosphorylation at Tyr15 in human PC3 cells at 1 uM after 12 to 24 hrs by Western blotting analysis; type: cell-based; settings: PC-3; how it was run: as §3
PC-3 [30] = test: Upregulation of p21 mRNA expression in human PC3 cells at IC50 after 12 to 48 hrs by SYBR green staining-based RT-PCR analysis; type: functional, cell-based

Chain of Cyclin-dependent kinase 1 (Homo sapiens) (P06493 whole entry, looked up): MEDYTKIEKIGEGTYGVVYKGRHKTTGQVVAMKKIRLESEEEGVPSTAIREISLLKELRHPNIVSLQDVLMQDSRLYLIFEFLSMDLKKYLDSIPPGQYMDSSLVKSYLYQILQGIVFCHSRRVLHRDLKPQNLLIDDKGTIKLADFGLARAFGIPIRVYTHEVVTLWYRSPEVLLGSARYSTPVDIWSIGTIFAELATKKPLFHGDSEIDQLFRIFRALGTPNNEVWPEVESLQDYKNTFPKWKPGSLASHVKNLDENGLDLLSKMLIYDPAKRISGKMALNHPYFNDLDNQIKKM
Chain of Wee1-like protein kinase (Homo sapiens) (P30291 whole entry, looked up): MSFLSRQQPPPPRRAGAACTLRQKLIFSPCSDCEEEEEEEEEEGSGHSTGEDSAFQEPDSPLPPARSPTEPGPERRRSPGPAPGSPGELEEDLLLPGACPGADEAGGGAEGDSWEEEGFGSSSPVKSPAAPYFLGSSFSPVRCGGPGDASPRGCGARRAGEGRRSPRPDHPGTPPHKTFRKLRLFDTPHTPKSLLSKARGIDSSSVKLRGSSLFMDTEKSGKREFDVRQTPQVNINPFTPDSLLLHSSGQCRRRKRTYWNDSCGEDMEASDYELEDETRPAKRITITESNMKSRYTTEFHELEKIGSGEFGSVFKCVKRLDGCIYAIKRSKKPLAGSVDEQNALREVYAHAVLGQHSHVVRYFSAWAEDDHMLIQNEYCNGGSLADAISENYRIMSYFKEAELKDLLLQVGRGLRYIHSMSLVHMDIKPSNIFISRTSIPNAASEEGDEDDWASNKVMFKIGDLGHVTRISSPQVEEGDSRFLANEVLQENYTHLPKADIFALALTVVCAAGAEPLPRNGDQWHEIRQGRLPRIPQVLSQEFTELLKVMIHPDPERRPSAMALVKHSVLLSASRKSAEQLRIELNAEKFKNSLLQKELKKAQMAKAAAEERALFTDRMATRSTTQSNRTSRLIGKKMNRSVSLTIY
Chain of Serine/threonine-protein kinase Chk2 (Homo sapiens) (O96017 whole entry): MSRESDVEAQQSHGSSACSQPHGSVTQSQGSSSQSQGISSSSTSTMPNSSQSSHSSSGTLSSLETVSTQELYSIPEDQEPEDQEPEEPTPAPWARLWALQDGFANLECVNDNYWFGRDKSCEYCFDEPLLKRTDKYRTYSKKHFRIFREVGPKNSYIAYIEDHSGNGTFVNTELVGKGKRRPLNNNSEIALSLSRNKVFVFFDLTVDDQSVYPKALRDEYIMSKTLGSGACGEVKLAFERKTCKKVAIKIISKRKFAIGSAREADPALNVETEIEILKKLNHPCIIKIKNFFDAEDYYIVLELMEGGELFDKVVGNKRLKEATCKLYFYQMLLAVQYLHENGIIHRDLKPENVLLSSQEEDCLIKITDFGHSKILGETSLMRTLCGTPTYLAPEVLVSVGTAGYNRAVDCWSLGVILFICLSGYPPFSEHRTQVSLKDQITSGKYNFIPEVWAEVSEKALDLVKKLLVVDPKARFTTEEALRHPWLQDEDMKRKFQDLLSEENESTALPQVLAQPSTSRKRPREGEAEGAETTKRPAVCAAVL
Chain of Aurora kinase B (Homo sapiens) (Q96GD4 whole entry): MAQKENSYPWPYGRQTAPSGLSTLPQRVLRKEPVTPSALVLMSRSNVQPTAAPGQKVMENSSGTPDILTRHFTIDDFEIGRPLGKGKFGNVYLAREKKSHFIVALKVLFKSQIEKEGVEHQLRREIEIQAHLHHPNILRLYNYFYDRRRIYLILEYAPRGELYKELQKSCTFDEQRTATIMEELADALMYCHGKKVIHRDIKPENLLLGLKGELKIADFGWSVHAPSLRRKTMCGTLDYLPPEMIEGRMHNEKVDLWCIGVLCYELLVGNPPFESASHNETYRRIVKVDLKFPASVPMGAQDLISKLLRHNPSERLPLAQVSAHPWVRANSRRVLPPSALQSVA
Chain of Cyclin-dependent kinase 1/cyclin B1 (Homo sapiens) (P06493 whole entry, looked up): as the sequence (P06493 whole entry, looked up) above
Chain of Cyclin-dependent kinase 1/cyclin B1 (Homo sapiens) (P14635 whole entry, looked up): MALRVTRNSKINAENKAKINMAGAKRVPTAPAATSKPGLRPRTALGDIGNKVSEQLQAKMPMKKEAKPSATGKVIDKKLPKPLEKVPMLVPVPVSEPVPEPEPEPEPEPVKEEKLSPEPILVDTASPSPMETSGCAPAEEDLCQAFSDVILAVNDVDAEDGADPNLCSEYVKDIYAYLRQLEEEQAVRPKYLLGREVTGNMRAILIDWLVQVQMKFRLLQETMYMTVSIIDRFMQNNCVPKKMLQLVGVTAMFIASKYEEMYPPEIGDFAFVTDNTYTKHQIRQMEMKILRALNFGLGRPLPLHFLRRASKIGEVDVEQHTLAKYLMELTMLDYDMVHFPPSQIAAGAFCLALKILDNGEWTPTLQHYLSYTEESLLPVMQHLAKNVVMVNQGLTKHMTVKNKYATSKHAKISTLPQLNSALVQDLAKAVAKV

CC1=C(CO)C(=O)O[C@@H]([C@@H](C)[C@H]2CC[C@H]3[C@@H]4C[C@H]5O[C@]56[C@@H](O)C=CC(=O)[C@]6(C)[C@H]4CC[C@]23C)C1 [WITHAFERIN A]
Activity (DU-145 [1]): Active
Activity (PC-3 [2]): Active
inhibition [3]: tde
Activity (PC-3 [4]): Active
Activity (PC-3 [5]): Active
Activity (PC-3 [6]): Active
Activity (PC-3 [7]): Active
Activity [8]: Active
Activity (PC-3 [9]): Active
Activity (PC-3 [10]): inactive
Activity [11]: inactive
Activity [12]: inactive
Activity [13]: Active
Activity [14]: Active
Activity [15]: Active
Activity (PC-3 [16]): Active
Activity [17]: Active
Activity (PC-3 [18]): Active
Activity (PC-3 [19]): Active
Activity (PC-3 [20]): Active
Activity (PC-3 [21]): Active
Activity (DU-145 [22]): 24.75%
Activity (DU-145 [23]): 36.75%
Activity (PC-3 [24]): 60.7%
growth inhibition (GI) (DU-145 [25]): Dose-dependent effect
Activity (PC-3 [26]): 62.7%
growth inhibition (GI) (PC-3 [27]): Dose-dependent effect
Activity [28]: Active
Activity [29]: Active
Activity (PC-3 [30]): Active
